Data on 3 compounds can be found in PMC11951523 (Genome Biology, 2025).

Series [1] addresses T1, SauCas9 (Staphylococcus aureus, UniProt J7RUA5).
T1 sequence (J7RUA5 1-1053): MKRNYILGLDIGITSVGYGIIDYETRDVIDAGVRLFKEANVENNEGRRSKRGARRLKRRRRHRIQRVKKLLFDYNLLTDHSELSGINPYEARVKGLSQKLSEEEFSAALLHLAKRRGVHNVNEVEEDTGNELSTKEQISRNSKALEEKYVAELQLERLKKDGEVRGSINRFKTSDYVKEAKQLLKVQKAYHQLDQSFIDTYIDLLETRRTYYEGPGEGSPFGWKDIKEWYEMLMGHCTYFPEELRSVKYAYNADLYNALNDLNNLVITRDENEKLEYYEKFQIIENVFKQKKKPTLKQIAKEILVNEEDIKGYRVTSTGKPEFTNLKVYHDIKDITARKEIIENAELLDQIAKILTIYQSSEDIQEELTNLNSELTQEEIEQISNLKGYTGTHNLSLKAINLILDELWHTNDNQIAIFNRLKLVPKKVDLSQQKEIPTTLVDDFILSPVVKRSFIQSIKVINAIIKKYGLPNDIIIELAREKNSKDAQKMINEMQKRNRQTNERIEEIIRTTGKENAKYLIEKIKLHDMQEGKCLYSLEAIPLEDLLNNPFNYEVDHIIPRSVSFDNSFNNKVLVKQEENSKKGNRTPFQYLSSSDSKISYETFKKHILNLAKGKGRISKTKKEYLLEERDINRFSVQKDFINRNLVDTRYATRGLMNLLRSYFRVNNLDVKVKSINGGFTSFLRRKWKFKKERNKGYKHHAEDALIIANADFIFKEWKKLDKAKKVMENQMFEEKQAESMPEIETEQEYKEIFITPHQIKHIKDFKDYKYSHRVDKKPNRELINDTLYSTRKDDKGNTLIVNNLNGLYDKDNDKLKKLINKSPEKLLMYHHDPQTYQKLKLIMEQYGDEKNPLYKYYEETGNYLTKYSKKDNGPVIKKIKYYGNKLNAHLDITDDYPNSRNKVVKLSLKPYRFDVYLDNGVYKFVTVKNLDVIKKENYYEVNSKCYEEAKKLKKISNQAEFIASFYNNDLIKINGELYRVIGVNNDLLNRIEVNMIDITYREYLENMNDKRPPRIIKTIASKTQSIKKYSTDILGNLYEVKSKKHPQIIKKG
Briefly: In vitro purified enzyme activity assay for SauCas9. The class given is biochemical. The conditions noted are these: Sau Cas9.

The test system of series [2] is SpyCas9. The conditions noted are these: read-out: IC50 in the in vitro DNA cleavage assay; cited from earlier work.
The target in series [3] is T2, SpyCas9 (Streptococcus pyogenes serotype M1, UniProt Q99ZW2). Briefly: biochemical. The conditions noted are these: Spy Cas9.
Series [4] deals with T2, SpyCas9. Put plainly: Two-plasmid-based bacterial survival assay. The class given is cell-based. The conditions noted are these: read-out: IC50, bacteria-based assay, Spy Cas9, bacterial survival assay using pCas and pTarget-sgSSEA plasmids, E. coli MG1655. In short, it runs like this:
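E. coli MG1655 competent cells carrying pCas (SpyCas9) electroporated with pTarget-sgSSEA, or the pT-sgControl plasmid as reference. Test compound added to the electroporated bacteria for 1.5 h at 32 °C, then plated on LB with kanamycin and spectinomycin and incubated overnight. Colonies counted and expressed as a percentage of the compound-treated sgControl strain at the same concentration (100%).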

Series [5] addresses T2, SpyCas9. Put plainly: GFP-disruption assay in HEK293FT cells. It is filed as cell-based. The conditions noted are these: read-out: IC50, cell-based assay; Spy Cas9; GFP-disruption assay, PX459-SpyCas9 and pGL3-sgGFP plasmids, HEK293FT cells.
Series [6] addresses T2, SpyCas9. The class given is cell-based. The settings on record: read-out: IC50, cell-based assay; Spy Cas9; TIDE analysis, editing efficiency for COSMC or EMX1 loci in HEK293FT cells. In short, it runs like this:
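HEK293FT cells, ~2 × 10^5 per well, were seeded 1 day before transfection (Lipofectamine 3000) with 1 μg PX459-SpyCas9-sgCOSMC, -sgEMX1 or -sgControl. Test compound was added 0 or 6 h post-transfection, and cells were kept 24 h at 37 °C, then selected with 2.5 μg/ml puromycin for 36–48 h. Target loci were PCR-amplified, Sanger-sequenced and scored by TIDE.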

Series [7] addresses T1, SauCas9. Briefly: SauCas9-mediated genome editing of COSMC in HEK293FT cells, TIDE analysis. The class given is cell-based. The settings on record: read-out: IC50, cell-based assay; Sau Cas9; TIDE analysis, editing efficiency for COSMC in HEK293FT cells. In short, it runs like this: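 HEK293FT wt cells were co-transfected (Lipofectamine 3000) with 1 μg miniCMV-SaCas9 and 1 μg pGL3 carrying sgCOSMC-Sau or sgControl. Test compound was added right after transfection for 24 h, followed by 2.5 μg/ml puromycin selection. The COSMC locus was PCR-amplified (40 cycles), Sanger-sequenced, and editing efficiency was obtained by TIDE analysis.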

The next series has as its target BE4 base editor (Streptococcus pyogenes, UniProt Q99ZW2, D10A). Briefly: BE4-mediated base editing of EMX1 in HEK293FT cells, EditR analysis. The class given is cell-based. The conditions noted are these: read-out: IC50, cell-based assay; BE4 base editing efficiency for EMX1 loci, HEK293FT cells.
The target in the next series is FnoCas12a (Francisella tularensis subsp. novicida, UniProt A0Q7Q2). It is filed as biochemical.
The next series relates to LbaCas12a. Put plainly: LbaCas12a activity assay. The class given is biochemical, Lachnospiraceae bacterium. The settings on record: for effect on the activity of LbaCas12a: complete inhibition refers to 50 μM or above.
Series [8] deals with EcoRI or KpnI endonuclease. Put plainly: EcoRI or KpnI endonuclease activity assay with 2.5 kb linear DNA. The class given is biochemical.
Series [9] relates to SpyCas9-mediated genome editing of PCSK9. Briefly: SpyCas9-mediated anti-PCSK9 mouse model by hydrodynamic injection. The class given is in vivo, BALB/c mice. In short, it runs like this: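 On days 1, 4 and 7, 90 μg PX459-SpyCas9-sgPCSK9 or -sgControl in 2 ml saline was injected hydrodynamically into the tail vein over 5–8 s. Orbital blood (~100 μl) was taken days 2, 5 and 8, and heparin plasma (20 μl) was assayed by PCSK9 ELISA.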

A further series has as its system E. coli MG1655. Put plainly: Toxicity to bacteria in the two-plasmid-based bacterial survival assay. It is filed as cell-based. The conditions noted are these: MG1655, bacterial survival assay. In short, it runs like this: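 MG1655 pCas-competent cells were electroporated with pT-sgControl. Test compound was added to 700 μl LB immediately afterwards and incubated 1.5 h at 32 °C, then plated on LB agar with kanamycin and spectinomycin (100 μg/ml each). Colonies were counted after overnight incubation; biological replicates n = 3.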

The conditions of series [10]: in humans; cited from earlier work.
For series [11], the target named is T2, SpyCas9. Briefly: Surface plasmon resonance assay. The class given is binding. In short, it runs like this: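 His-tagged SpyCas9, Ni–NTA purified and imidazole-eluted, amine-coupled to a CM5 chip at 100 μg/ml. Test compounds were diluted in 1× PBST to a series of concentrations and injected at 30 μl/min, with 120 s association and 120 s dissociation. Equilibrium KD was fitted from the response curves.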

Setting [12] is: read-out: IC50, in vitro purified enzyme assay, linear substrates (87 bp oligonucleotide).
[13] abbreviates: read-out: IC50, in vitro purified enzyme assay, supercoil (circular) plasmid substrate.

Like-named read-outs stand apart in the source and are kept apart here.

For orientation: IC50 means the concentration that inhibits the measured activity by half. As a reminder, the Kd is the free concentration of one partner at which half of the binding sites on the other are occupied at equilibrium, for simple one-to-one binding. A low value points to a tighter complex.

Turning to `Cc1ccc(S(=O)(=O)N2CC[C@@H]3[C@H](CO)Nc4ccc(-c5ccccc5F)cc4[C@@H]32)cc1` [BRD0539], the IC50 was 10 to 20 µM at SauCas9 [1] (setting [12]), roughly 50 µM at SauCas9 [1] (setting [13]) and 22 µM with SpyCas9 [2].
Turning to `CN[C@H]1C(=O)N[C@@H]2Cc3ccc(cc3)Oc3cc4cc(c3O[C@@H]3O[C@H](C(=O)O)[C@@H](O)[C@H](O)[C@H]3NC(=O)CCCCCCCCC(C)C)Oc3ccc(cc3Cl)[C@@H](O)[C@@H]3NC(=O)[C@H](NC(=O)[C@@H]4NC(=O)[C@@H](NC2=O)c2cc(cc(O)c2Cl)Oc2cc1ccc2O)c1ccc(O)c(c1)-c1c(O[C@H]2O[C@H](CO)[C@@H](O)[C@H](O)[C@@H]2O)cc(O)cc1[C@@H](C(=O)NCCCN(C)C)NC3=O` [Dalbavancin], the IC50 was roughly 5 µM at SpyCas9 [3] (read-out: IC50, in vitro purified enzyme assay, linear substrates (87 bp oligonucleotide or 2.5 kb linear DNA)); 10 to 20 µM at SpyCas9 [3] (read-out: IC50, in vitro purified enzyme assay, supercoil (circular) plasmid substrate pcDNA3.1/CT-GFP); roughly 25 µM on SauCas9 [1] (setting [12]); 12.5 to 25 µM at SauCas9 [1] (setting [13]); 12.5 to 25 µM on SpyCas9 [4]; roughly 12.5 µM at SpyCas9 [4] (listed as dalbavancin). In addition, the IC50 is roughly 10 µM at SpyCas9 [5], roughly 10 µM at SpyCas9 [6], roughly 10 µM on SauCas9 [7] and 10 to 20 µM at BE4 base editor. Also, the “effect on the activity of FnoCas12a” value on FnoCas12a is “inactive to or weakly inhibited”. Besides, the “effect on the activity of LbaCas12a” value in the series on LbaCas12a was “inactive to or weakly inhibited”. Also, the “selectivity for Cas9 over other endonucleases EcoRI and KpnI” value in series [8] is reported as “more than 10 folds”. Besides, the “effect on the basal level of PCSK9 in vehicle-treated (sgControl) mice” value in [9] (160 mg/kg) is listed as “did not interfere”. Also, the “preventive effect on loss of plasma PCSK9” value in series [9] (high doses of 80 or 160 mg/kg, 2nd or 3rd treatment cycle) was “strong preventive effects”. For the same compound, the “toxicity to E. coli” value in the series on E. coli MG1655 is given as “did not appear to be much toxic”. In addition, the “elimination half-time (t1/2 value)” value in series [10] is reported as ~ 1 week. Also, the “site of metabolism / elimination” value in series [10] is reported as “largely eliminated in the kidney”.
As to `CCCCC(CC)COC(=O)CC(C(=O)OCC(CC)CCCC)S(=O)(=O)O` (stereo not shown) [Docusate], the 50% inhibitory concentration (IC50) on SpyCas9 [3] (IC50, in vitro purified enzyme assay, linear substrates (87 bp oligonucleotide or 2.5 kb linear DNA)) was 20 to 50 µM; on SpyCas9 [3] (IC50, in vitro purified enzyme assay, supercoil (circular) plasmid substrate pcDNA3.1/CT-GFP) it was 10 to 20 µM; on SauCas9 [1] (IC50, in vitro purified enzyme assay, linear substrates (87 bp oligonucleotide)), 12.5 to 25 µM; against SauCas9 [1] (IC50, in vitro purified enzyme assay, supercoil (circular) plasmid substrate) it was 25 to 50 µM. For the same compound, the Kd at SpyCas9 [11] fell in the range of 12.8 to 56.4 µM. The “effect on the activity of FnoCas12a” value at FnoCas12a is “completely inhibit”. The “selectivity of inhibition between SpyCas9 (Type II-A) and FnoCas12a (Type V)” value on FnoCas12a is “less than 5 folds”. Moreover, the “selectivity of inhibition between SpyCas9 (Type II-A) and LbaCas12a (Type V)” value in the series on LbaCas12a is reported as “less than 5 folds”. For the same compound, the “effect on the activity of LbaCas12a” value in the series with LbaCas12a is listed as “completely inhibit”. Further, in series [8], the “selectivity for Cas9 over other endonucleases EcoRI and KpnI” value is ~ 5 folds.
